# Experimental data gathered from unrelated publications.
# Compare with care: the assays were run in different laboratories.
# Sample: plasma
SMILES,host,route,dose,setting,Cmax
Br.Cc1ccc(Sc2ccccc2N2CCNCC2)c(C)c1,human,oral,20 mg,"multiple doses, steady state, healthy volunteers",33 ng/mL
CCn1c(=O)c(-c2cc(NC(=O)Nc3ccccc3)c(F)cc2Br)cc2cnc(NC)cc21,human,oral,200 mg,"single dose, patients",525 ng/mL
CCO[C@H]1CCN(Cc2c(OC)cc(C)c3[nH]ccc23)[C@H](c2ccc(C(=O)O)cc2)C1,human,oral,25 mg,"multiple doses, twice daily, patients",1450 ng/mL
COc1ccc([C@@H]2CN(C(=O)[C@@H](O)CO)C[C@@]2(C)[C@@H](C)O)cc1OC1CN(c2ccc(C)cn2)C1,human,oral,5 mg,"single dose, healthy volunteers",213 ng/mL
CO[C@@H]1[C@H](OC(=O)N2CC(CCN3CCOCC3)C2)CC[C@]2(CO2)[C@H]1[C@@]1(C)O[C@@H]1CC=C(C)C,human,subcutaneous,0.2 mg,"single dose, healthy volunteers",0.45 ng/mL
O=C(O)C[C@H](O)C[C@H](O)/C=C/c1c(C2CC2)nc2ccccc2c1-c1ccc(F)cc1,human,oral,2 mg,"single dose, fasted, healthy volunteers, tablet",36.4 ng/mL
O=C(Nc1c(Cl)cncc1Cl)c1ccc(OC(F)F)c(OCC2CC2)c1,human,oral,0.375 mg,"multiple doses, once daily, steady state",11.4 ng/mL
CS(=O)(=O)CCNCc1ccc(-c2ccc3ncnc(Nc4ccc(OCc5cccc(F)c5)c(Cl)c4)c3c2)o1,human,oral,750 mg,"multiple doses, twice daily, steady state, patients",2110 ng/mL
FC(F)(F)c1ccc(CNc2ccc(Cc3c[nH]c4ncc(Cl)cc34)cn2)cn1,human,oral,1200 mg,"multiple doses, patients",8730 ng/mL
CCCCC[C@H](O)CC[C@@H]1[C@H]2Cc3cccc(OCC(=O)O)c3C[C@H]2C[C@H]1O,human,inhaled,18 µg,"single dose, healthy volunteers",0.43 ng/mL
CCOc1cc2ncc(C#N)c(Nc3ccc(OCc4ccccn4)c(Cl)c3)c2cc1NC(=O)/C=C/[C@H]1CCCN1C,human,oral,80 mg,single dose,26.5 ng/mL
Cn1c(=O)oc2ccc(-c3ccc(C[C@@H](C#N)NC(=O)[C@@H]4CNCCCO4)cc3)cc21,male human,oral,65 mg,"single dose, healthy volunteers",1360 nM
COc1cc2c(Nc3ccc(Br)cc3F)ncnc2cc1OCC1CCN(C)CC1,human,oral,65 mg/m²,"multiple doses, once daily, steady state, patients",868 ng/mL
COc1cc(C(=O)NC2CCN(C)CC2)c(F)cc1Nc1ncc(C(F)(F)F)c(Oc2cccc3c2C(=O)N(C)C3)n1,human,oral,50 mg,"multiple doses, once daily, steady state, patients",430 nM
CNC(=O)c1cc(Oc2ccc(NC(=O)Nc3cc(C(C)(C)C)nn3-c3ccc4ncccc4c3)c(F)c2)ccn1,human,oral,200 mg,"multiple doses, twice daily",377 ng/mL
CC(C)(C(=O)N1CCOc2c(C#N)cncc2C1)C(F)F,human,oral,10 mg,"single dose, fasted, healthy volunteers",116 ng/mL
CO[C@H]1CC[C@H](N2C(=O)CNc3ncc(-c4ccc(C(C)(C)O)nc4)nc32)CC1,human,oral,60 mg,"multiple doses, patients",480 ng/mL
O=C(/C=C/c1cccc(S(=O)(=O)Nc2ccccc2)c1)NO,human,intravenous,2000 mg/m²,patients,112000 ng/mL
Cc1ccc(C(=O)N(CCCN)[C@@H](c2oc3cc(Cl)ccc3c(=O)c2Cc2ccccc2)C(C)C)cc1,human,intravenous,8 mg/m²,"single dose, patients, infusion",803 ng/mL
COCCOc1cnc2ccn([C@H](C)c3nnc4c(F)cc(-c5cnn(C)c5)cn34)c(=O)c2c1,human,oral,50 mg,"multiple doses, once daily, patients",730 ng/mL
CNCC[C@H](Oc1cccc2ccccc12)c1cccs1,female human,oral,60 mg,"multiple doses, once daily",54 ng/mL
CC(C)(Sc1ccncc1-c1ccc(C#N)c2ccccc12)C(=O)O,male human,oral,20 mg,"single dose, fed, healthy volunteers",181 ng/mL
C[C@@]1(c2cc(NC(=O)c3ccc(C#N)cn3)ccc2F)C=CSC(N)=N1,human,oral,30 mg,single dose,148 ng/mL
CC(C)n1cc(C#N)c2cc(-n3cc(C(=O)O)cn3)ccc21,human,oral,200 mg,"single dose, fasted, healthy volunteers",8770 ng/mL
CCCCC1=NC2(CCCC2)C(=O)N1Cc1ccc(-c2ccccc2S(=O)(=O)Nc2noc(C)c2C)c(COCC)c1,human,oral,800 mg,"single dose, fasted, healthy volunteers",7650 ng/mL
CNCc1ccc(-c2[nH]c3cc(F)cc4c3c2CCNC4=O)cc1,human,oral,600 mg twice daily,"multiple doses, steady state",8190 nM
CCc1nc2c(C)cc(N3CCN(CC(=O)N4CC(O)C4)CC3)cn2c1N(C)c1nc(-c2ccc(F)cc2)c(C#N)s1,human,oral,600 mg,"single dose, fasted, healthy volunteers",5800 ng/mL
CCOc1ccc(Cc2cc([C@@H]3S[C@H](CO)[C@@H](O)[C@H](O)[C@H]3O)c(OC)cc2C)cc1,male human,oral,5 mg,"single dose, fasted, healthy volunteers",208 ng/mL
Cn1cc(-c2ccc(S(=O)(=O)[C@@H]3C[C@@H](C(=O)NC4(C#N)CC4)N(C(=O)C4(C(F)(F)F)CC4)C3)c(C(F)(F)F)c2)cn1,human,oral,1 mg,"single dose, fasted, healthy volunteers",4.51 ng/mL
Oc1cc(O)c2c(c1)O[C@@H](c1ccc(O)c(O)c1)[C@@H](O)C2,human,oral,10 mg,single dose,0.4 ng/mL
N#CN1C[C@H](n2nc(-c3ccc(Oc4ccc(Cl)cn4)cc3)c(C(N)=O)c2N)CCC12CC2,human,oral,600 mg,"single dose, fasted",1120 ng/mL
CC(C)(O)c1ccccc1-c1ccc2[nH]c(/C=C/c3ccc(C(F)(F)F)cc3)nc2c1,male human,oral,5 mg,"single dose, fasted, healthy volunteers",29.6 ng/mL
